Entries after “also recorded” stand apart in the source; their conditions may differ.
What was measured:
[1] = tested on: phosphorylation of Ser473-Akt, MDM2 and IKK in PC-3 xenograft tumors; assay: Western blot of Akt signaling markers in PC-3 tumor lysates; format: in vivo, athymic nude mice; conditions: after 21 days
PH domain of PHLPP1 = target: T1, PH domain of PHLPP1 (Homo sapiens, UniProt O60346); assay: SPR binding to the PHLPP1 PH domain
T1 sequence (O60346 536-636 limits assumed): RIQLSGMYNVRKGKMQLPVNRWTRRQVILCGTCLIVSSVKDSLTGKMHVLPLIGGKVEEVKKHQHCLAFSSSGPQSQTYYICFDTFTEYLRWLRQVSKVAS
Procedure, shortened: (§1)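 Surface plasmon resonance: GST-tagged PH-domain fusion protein amine-coupled to a CM5 chip at 17000 response units. Test compound injected at 1–20 µM at a flow rate of 30 µL/min. DMSO at 1% (v/v) or less in samples and running buffer.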

[2] = tested on: phosphorylation of Akt (Ser473), MDM2 and IKK in PC-3 cells; assay: Western blot of Akt signaling in PC-3 cells; format: cell-based; conditions: different concentrations, 24 h
[3] = tested on: Akt and PHLPP1 membrane localization in LNCaP cells; assay: Immunocytochemistry of cellular distribution of Akt and PHLPP1 in LNCaP cells; format: cell-based; conditions: serum-free medium, 24 h
PH domain of PDK1 = target: T2, PH domain of PDK1 (Homo sapiens, UniProt O15530); assay: SPR binding to the PDK1 PH domain
T2 sequence (O15530 459-550 limits assumed): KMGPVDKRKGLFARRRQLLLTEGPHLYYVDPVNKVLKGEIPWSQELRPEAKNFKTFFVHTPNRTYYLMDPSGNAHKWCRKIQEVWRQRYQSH
Procedure, shortened: as §1

[4] = tested on: subcutaneous PC-3 xenograft tumors; assay: PC-3 xenograft tumor growth in nude mice; format: in vivo, athymic nude mice; conditions: versus vehicle
[5] = tested on: phosphorylation of Akt (Ser473), MDM2 and IKK in LNCaP cells; assay: Western blot of Akt signaling in LNCaP cells; format: cell-based; conditions: different concentrations, 24 h
Procedure, shortened: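 Lines kept in RPMI 1640 with 10% FBS at 37 °C, 5% CO₂. LNCaP were seeded on poly-L-lysine-coated flasks (12000 cells/cm²) for 24 h, then dosed in serum-free RPMI. Cells got test compound for 24 h, then were scraped and lysed in 1% SDS/Tris pH 8 buffer with protease inhibitors. Lysates were spun at 14000g and BCA-normalized, then run on SDS-PAGE/nitrocellulose, probed with primary antibody (1:1000, overnight, 4 °C) and HRP secondary, and detected by ECL.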

[6] = tested on: ILK distribution in LNCaP cells; assay: Immunocytochemistry of cellular distribution of ILK in LNCaP cells; format: cell-based; conditions: serum-free medium, 24 h
Procedure, shortened: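 LNCaP cells seeded on poly-L-lysine-coated surfaces at 12000 cells/cm² for 24 h, then exposed to test compound in serum-free RPMI 1640 for 24 h. Fixed in 4% formaldehyde for 20 min, permeabilised with 0.1% Triton X-100 for 15 min at room temperature, blocked in 1% FBS for 1 h. Endogenous ILK stained with antibody (1:300) overnight, then Alexa Fluor-conjugated secondary (1:500) for 2 h. Nuclei stained with DAPI; imaged by confocal microscopy.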

PH domain of ILK = target: T3, PH domain of ILK (Homo sapiens, UniProt Q13418); assay: SPR binding to the ILK PH domain
T3 sequence (Q13418 180-212 limits assumed): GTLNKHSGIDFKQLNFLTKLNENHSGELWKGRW
Procedure, shortened: as §1

PC-3 cells = assay: MTT cell viability assay in PC-3 cells; format: cell-based; conditions: 24 h exposure in serum-free medium
Procedure, shortened: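 PC-3 cells plated uncoated at 5000 cells/well in 10% FBS. After 24 h, exposed to test compound in serum-free medium for 24 h. MTT added (0.5 mg/mL final) for 2 h, then medium replaced with DMSO and absorbance read at 595 nm. Viability expressed as % of vehicle-treated control; n = 6, means ± SD.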

[7] = tested on: membrane translocation of Akt and PHLPP1 in LNCaP cells; assay: Western blot of membrane versus cytoplasmic fractions of LNCaP cells; format: cell-based; conditions: 24 h
[8] = oral gavage 100 mg/kg once daily
[9] = ip injection 50 mg/kg once daily for 21 days

SMILES	Phosphorylation levels of Akt, MDM2 and IKK in tumor lysates [1, 8]	Phosphorylation level of Akt (Ser473) and/or MDM2 and IKK [2]	Localization of Akt and PHLPP1 to the plasma membrane ([3]; 10 µM)	Suppression of PC-3 xenograft tumor growth [4, 9]	Phosphorylation level of Akt (Ser473) and/or MDM2 and IKK [5]	Localization of Akt and PHLPP1 to the plasma membrane ([3]; 5 µM)	also measured
Cc1c(O)cc2c(c1C)O[C@@](C)(CCCC(C)C)CC2 [Compound 3, (S)-2,7,8-trimethyl-2-(4-methylpentyl)chroman-6-ol]	unable to affect any of these signaling markers	dose-dependently reduced the phosphorylation level of Akt and/or MDM2 and IKK	facilitated the localization of Akt and PHLPP1 to the plasma membrane	significantly suppressed PC-3 xenograft tumor growth	dose-dependently reduced the phosphorylation level of Akt and/or MDM2 and IKK		Kd (PH domain of PHLPP1): 0.69 ± 0.36 µM; Kd (PH domain of PDK1): 10.2 ± 1.2 µM; Suppression of PC-3 xenograft tumor growth ([4]; oral gavage 100 mg/kg once daily for 21 days, 100 mg/kg): not apparent; also recorded: no in vivo tumor-suppressive activity; Cellular distribution of ILK ([6]; 10 µM): Lack of effect; Kd (PH domain of ILK): 8.7 ± 3.6 µM
COc1cc2c(c(C)c1C)OC(C)(CCCC(C)C)CC2 (centres unmarked) [Compound 5]							Antiproliferative effect (IC50) in PC-3 cells (PC-3 cells): remained inactive
Cc1c(S(N)(=O)=O)cc2c(c1C)OC(C)(CCCC(C)C)CC2 (centres unmarked) [Compound 20]	parallel decreases in the phosphorylation levels of Akt, MDM2, and IKK	dose-dependently reduced the phosphorylation level of Akt and/or MDM2 and IKK		equipotent in suppressing PC-3 tumor growth irrespective of the route of administration	dose-dependently reduced the phosphorylation level of Akt and/or MDM2 and IKK	facilitated the localization of Akt and PHLPP1 to the plasma membrane	Phosphorylation levels of Akt, MDM2 and IKK in tumor lysates ([1]; ip injection 50 mg/kg once daily): parallel decreases in the phosphorylation levels of Akt, MDM2, and IKK; Suppression of PC-3 xenograft tumor growth ([4]; oral gavage 100 mg/kg once daily for 21 days): equipotent in suppressing PC-3 tumor growth irrespective of the route of administration; Membrane translocation of Akt and PHLPP1 (membrane versus cytoplasmic fractions) [7]: higher potency than 3 in facilitating the membrane translocation; Cellular distribution of ILK ([6]; 5 µM): Lack of effect; also recorded: no apparent changes in the distribution of ILK
CC(C)CCCC1(C)CCc2cc(S(N)(=O)=O)cc(F)c2O1 (centres unmarked) [Compound 21]		failed to elicit Ser473-Akt dephosphorylation	no change in the cellular distribution of Akt or PHLPP1		failed to elicit Ser473-Akt dephosphorylation		
CC(C)CCCC1(C)CCc2cc(S(N)(=O)=O)cc(Br)c2O1 (centres unmarked) [Compound 22]		dose-dependently reduced the phosphorylation level of Akt and/or MDM2 and IKK			dose-dependently reduced the phosphorylation level of Akt and/or MDM2 and IKK	facilitated the localization of Akt and PHLPP1 to the plasma membrane	

From article PMC4720140 (Journal of medicinal chemistry, 2015)
